Source: ChEMBL document CHEMBL5385966, “Synthesis and biological evaluation of new naphthalimide-thiourea derivatives as potent antimicrobial agents active against multidrug-resistant Staphylococcus aureus and Mycobacterium tuberculosis” (RSC Med Chem, 2024)
Converted amounts (≈) assume the structure as drawn. The source made the active and inactive calls. No cut-off for these calls is given here.

Tests used:
Acinetobacter baumannii = assay: Antibacterial activity against Acinetobacter baumannii BAA 1605 assessed as bacterial growth inhibition incubated for 16 to 18 hrs by CLSI based antibiotic susceptibility testing method; assay type: functional, organism-based; conditions: time 16-18 hrs
Procedure, shortened: (§1)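 Broth microdilution in cation-adjusted Mueller-Hinton broth. Compounds were tested at […], with levofloxacin as reference and medium-only controls. Plates were incubated at 37 °C for 16-18 h. MIC was the lowest concentration with no visible growth; three independent determinations, each in duplicate.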

Staphylococcus aureus [1] = assay: Antibacterial activity against methicillin/ceftriaxone/meropenem-resistant Staphylococcus aureus NRS10191 clinical isolate assessed as bacterial growth inhibition incubated for 16 to 18 hrs by CLSI based antibiotic susceptibility testing method; assay type: functional; conditions: time 16-18 hrs; procedure, shortened: as §1
Staphylococcus aureus [2] = assay: Antibacterial activity against methicillin/ceftriaxone/meropenem/vancomycin/teicoplanin-resistant Staphylococcus aureus VRS12 clinical isolate assessed as bacterial growth inhibition incubated for 16 to 18 hrs by CLSI based antibiotic susceptibility testing method; assay type: functional; conditions: time 16-18 hrs; procedure, shortened: as §1
[3] = tested on: Mycobacteroides abscessus; assay: Antimycobacterial activity against Mycobacterium abscessus ATCC 19977 assessed as bacterial growth inhibition incubated for 72 hrs by resazurin dye based broth microdilution method; assay type: functional, organism-based
Procedure, shortened: (§2)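 Broth microdilution in Middlebrook 7H9 with 10% ADC-Tween-80 (0.2% glycerol, 0.05% Tween-80), inoculum ~10⁶ cfu/mL. Compounds came from 10 mg/mL DMSO stocks and were tested as two-fold serial dilutions at 37 °C, 7 days for M. tuberculosis H37Rv and 72 h for NTM. Growth was read visually with PrestoBlue resazurin dye; MIC was the lowest concentration preventing growth. Triplicate determinations, each in duplicate.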

Staphylococcus aureus [4] = assay: Antibacterial activity against methicillin/ceftriaxone/meropenem-resistant Staphylococcus aureus NRS10198 clinical isolate assessed as bacterial growth inhibition incubated for 16 to 18 hrs by CLSI based antibiotic susceptibility testing method; assay type: functional; conditions: time 16-18 hrs; procedure, shortened: as §1
Staphylococcus aureus [5] = assay: Antibacterial activity against methicillin/ceftriaxone-resistant Staphylococcus aureus NRS10194 clinical isolate assessed as bacterial growth inhibition incubated for 16 to 18 hrs by CLSI based antibiotic susceptibility testing method; assay type: functional; conditions: time 16-18 hrs; procedure, shortened: as §1
Escherichia coli = assay: Antibacterial activity against Escherichia coli ATCC 25922 assessed as bacterial growth inhibition incubated for 16 to 18 hrs by CLSI based antibiotic susceptibility testing method; assay type: functional, organism-based; conditions: time 16-18 hrs; procedure, shortened: as §1
[6] = Cytotoxicity against African green monkey Vero cells by MTT assay; assay type: toxicity, cell-based; conditions: chlorocebus sabaeus
Procedure, shortened: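 Vero cells were seeded at ~10³ per well at 37 °C, 5% CO2. After 24 h, compounds were added at 5-100 mg/L for 72 h. […] was added for 4 h, formazan was dissolved in DMSO and read at 540 nm. CC50 was taken as the lowest concentration reducing viability by 50%; doxorubicin was the positive control; triplicate.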

Staphylococcus aureus [7] = assay: Antibacterial activity against methicillin/ceftriaxone/meropenem/gentamycin/linezolid-resistant Staphylococcus aureus NRS10119 clinical isolate assessed as bacterial growth inhibition incubated for 16 to 18 hrs by CLSI based antibiotic susceptibility testing method; assay type: functional; conditions: time 16-18 hrs; procedure, shortened: as §1
[8] = Selectivity index, ratio of CC50 for African green monkey Vero cells to MIC for Staphylococcus aureus ATCC 29213; assay type: toxicity, cell-based; conditions: read-out: Selectivity Index
Staphylococcus aureus [9] = assay: Antibacterial activity against methicillin/ceftriaxone/meropenem-resistant Staphylococcus aureus NRS10193 clinical isolate assessed as bacterial growth inhibition incubated for 16 to 18 hrs by CLSI based antibiotic susceptibility testing method; assay type: functional; conditions: time 16-18 hrs; procedure, shortened: as §1
[10] = tested on: Mycobacterium tuberculosis; assay: Antimycobacterial activity against Mycobacterium tuberculosis H37Rv ATCC 27294 assessed as bacterial growth inhibition incubated for 7 days by resazurin dye based broth microdilution method; assay type: functional; conditions: H37Rv ATCC 27294, 168 h, time 7 day; procedure, shortened: as §2
Staphylococcus aureus [11] = assay: Antibacterial activity against methicillin/ceftriaxone/meropenem-resistant Staphylococcus aureus NRS10129 clinical isolate assessed as bacterial growth inhibition incubated for 16 to 18 hrs by CLSI based antibiotic susceptibility testing method; assay type: functional; conditions: time 16-18 hrs; procedure, shortened: as §1
Mycobacteroides chelonae = assay: Antimycobacterial activity against Mycobacteroides chelonae ATCC 35752 assessed as bacterial growth inhibition incubated for 72 hrs by resazurin dye based broth microdilution method; assay type: functional, organism-based; procedure, shortened: as §2
Staphylococcus aureus [12] = assay: Antibacterial activity against methicillin-sensitive Staphylococcus aureus ATCC 29213 clinical isolate assessed as bacterial growth inhibition incubated for 16 to 18 hrs by CLSI based antibiotic susceptibility testing method; assay type: functional; conditions: time 16-18 hrs; procedure, shortened: as §1
Staphylococcus aureus [13] = assay: Antibacterial activity against methicillin/ceftriaxone/meropenem-resistant Staphylococcus aureus NRS10186 clinical isolate assessed as bacterial growth inhibition incubated for 16 to 18 hrs by CLSI based antibiotic susceptibility testing method; assay type: functional; conditions: time 16-18 hrs; procedure, shortened: as §1
[14] = tested on: Mycolicibacterium fortuitum; assay: Antimycobacterial activity against Mycobacterium fortuitum ATCC 6841 assessed as bacterial growth inhibition incubated for 72 hrs by resazurin dye based broth microdilution method; assay type: functional, organism-based; procedure, shortened: as §2
Staphylococcus aureus [15] = assay: Antibacterial activity against methicillin/ceftriaxone/meropenem/gentamycin/vancomycin/teicoplanin-resistant Staphylococcus aureus VRS1 clinical isolate assessed as bacterial growth inhibition incubated for 16 to 18 hrs by CLSI based antibiotic susceptibility testing method; assay type: functional; conditions: time 16-18 hrs; procedure, shortened: as §1
Staphylococcus aureus [16] = assay: Antibacterial activity against methicillin/ceftriaxone/meropenem-resistant Staphylococcus aureus NRS10192 clinical isolate assessed as bacterial growth inhibition incubated for 16 to 18 hrs by CLSI based antibiotic susceptibility testing method; assay type: functional; conditions: time 16-18 hrs; procedure, shortened: as §1
Staphylococcus aureus [17] = assay: Antibacterial activity against methicillin/ceftriaxone/meropenem/gentamycin/linezolid-resistant Staphylococcus aureus NRS10100 clinical isolate assessed as bacterial growth inhibition incubated for 16 to 18 hrs by CLSI based antibiotic susceptibility testing method; assay type: functional; conditions: time 16-18 hrs; procedure, shortened: as §1
Staphylococcus aureus [18] = assay: Antibacterial activity against Staphylococcus aureus ATCC 29213 assessed as bacterial growth inhibition incubated for 16 to 18 hrs by CLSI based antibiotic susceptibility testing method; assay type: functional; conditions: time 16-18 hrs; procedure, shortened: as §1
Pseudomonas aeruginosa = assay: Antibacterial activity against Pseudomonas aeruginosa ATCC 27853 assessed as bacterial growth inhibition incubated for 16 to 18 hrs by CLSI based antibiotic susceptibility testing method; assay type: functional, organism-based; conditions: time 16-18 hrs; procedure, shortened: as §1
Klebsiella pneumoniae = assay: Antibacterial activity against Klebsiella pneumoniae BAA 1705 assessed as bacterial growth inhibition incubated for 16 to 18 hrs by CLSI based antibiotic susceptibility testing method; assay type: functional, organism-based; conditions: time 16-18 hrs; procedure, shortened: as §1
Staphylococcus aureus [19] = assay: Antibacterial activity against methicillin/ceftriaxone/meropenem/vancomycin/teicoplanin-resistant Staphylococcus aureus VRS4 clinical isolate assessed as bacterial growth inhibition incubated for 16 to 18 hrs by CLSI based antibiotic susceptibility testing method; assay type: functional; conditions: time 16-18 hrs; procedure, shortened: as §1

Row | Structure (SMILES) | growth inhibition (GI) (Acinetobacter baumannii) | MIC (Staphylococcus aureus [1]) [µg/mL] | MIC (Staphylococcus aureus [2]) [µg/mL] | growth inhibition (GI) [3] | MIC (Staphylococcus aureus [4]) [µg/mL] | MIC (Staphylococcus aureus [5]) [µg/mL] | growth inhibition (GI) (Escherichia coli) | CC50 [6] [µg/mL] | MIC (Staphylococcus aureus [7]) [µg/mL] | selectivity ratio [8] | MIC (Staphylococcus aureus [9]) [µg/mL] | MIC [10] [µg/mL] | MIC (Staphylococcus aureus [11]) [µg/mL] | growth inhibition (GI) (Mycobacteroides chelonae) | MIC (Staphylococcus aureus [12]) [µg/mL] | MIC (Staphylococcus aureus [13]) [µg/mL] | growth inhibition (GI) [14] | MIC (Staphylococcus aureus [15]) [µg/mL] | MIC (Staphylococcus aureus [16]) [µg/mL] | MIC (Staphylococcus aureus [17]) [µg/mL] | also measured
1 | O=C1c2cccc3cccc(c23)C(=O)N1CCN1CCN(C(=S)Nc2ccccc2)CC1 | inactive | 2 (≈ 4.5 µM) | 4 (≈ 9 µM) | inactive | 2 (≈ 4.5 µM) | 4 (≈ 9 µM) | inactive | > 100 | 4 (≈ 9 µM) | > 50 | 2 (≈ 4.5 µM) | > 64 | 4 (≈ 9 µM) | inactive | 4 (≈ 9 µM) | 4 (≈ 9 µM) | inactive | 4 (≈ 9 µM) | 2 (≈ 4.5 µM) | 4 (≈ 9 µM) | MIC (Staphylococcus aureus [18]): 2 µg/mL (≈ 4.5 µM); growth inhibition (GI) (Pseudomonas aeruginosa): inactive; growth inhibition (GI) (Klebsiella pneumoniae): inactive; MIC (Staphylococcus aureus [19]): 2 µg/mL (≈ 4.5 µM)
2 | O=C(CN1C(=O)c2cccc3cccc(c23)C1=O)NC1CCN(C(=S)Nc2ccccc2)CC1 | inactive | 2 (≈ 4.23 µM) | 4 (≈ 8.46 µM) | inactive | 2 (≈ 4.23 µM) | 4 (≈ 8.46 µM) | inactive | > 200 | 2 (≈ 4.23 µM) | > 50 | 2 (≈ 4.23 µM) | > 64 | 4 (≈ 8.46 µM) | inactive | 4 (≈ 8.46 µM) | 2 (≈ 4.23 µM) | inactive | 2 (≈ 4.23 µM) | 1 (≈ 2.12 µM) | 4 (≈ 8.46 µM) | MIC (Staphylococcus aureus [18]): 4 µg/mL (≈ 8.46 µM); growth inhibition (GI) (Pseudomonas aeruginosa): inactive; growth inhibition (GI) (Klebsiella pneumoniae): inactive; MIC (Staphylococcus aureus [19]): 2 µg/mL (≈ 4.23 µM)
3 | O=C(CCN1C(=O)c2cccc3cccc(c23)C1=O)N1CCN(C(=S)NC2CCCCC2)CC1 | inactive | 2 (≈ 4.18 µM) | 2 (≈ 4.18 µM) | inactive | 1 (≈ 2.09 µM) | 2 (≈ 4.18 µM) | inactive | > 50 | 2 (≈ 4.18 µM) | > 50 | 4 (≈ 8.36 µM) | > 64 | 2 (≈ 4.18 µM) | inactive | 2 (≈ 4.18 µM) | 1 (≈ 2.09 µM) | inactive | 2 (≈ 4.18 µM) | 1 (≈ 2.09 µM) | 4 (≈ 8.36 µM) | MIC (Staphylococcus aureus [18]): 1 µg/mL (≈ 2.09 µM); growth inhibition (GI) (Pseudomonas aeruginosa): inactive; growth inhibition (GI) (Klebsiella pneumoniae): inactive; MIC (Staphylococcus aureus [19]): 1 µg/mL (≈ 2.09 µM)
4 | O=C(CN1C(=O)c2cccc3cccc(c23)C1=O)NC1CCN(C(=S)NC2CCCCC2)CC1 | inactive | 0.125 (≈ 0.261 µM) | 0.25 (≈ 0.522 µM) | inactive | 0.25 (≈ 0.522 µM) | 0.25 (≈ 0.522 µM) | inactive | > 10 | 0.125 (≈ 0.261 µM) | > 40 | 0.125 (≈ 0.261 µM) | > 64 | 0.5 (≈ 1.04 µM) | inactive | 0.25 (≈ 0.522 µM) | 0.125 (≈ 0.261 µM) | inactive | 0.5 (≈ 1.04 µM) | 0.25 (≈ 0.522 µM) | 0.25 (≈ 0.522 µM) | MIC (Staphylococcus aureus [18]): 0.25 µg/mL (≈ 0.522 µM); growth inhibition (GI) (Pseudomonas aeruginosa): inactive; growth inhibition (GI) (Klebsiella pneumoniae): inactive; MIC (Staphylococcus aureus [19]): 0.25 µg/mL (≈ 0.522 µM)
